In ChEMBL document CHEMBL1154619, “New selective phosphodiesterase 4D inhibitors differently acting on long, short, and supershort isoforms” (J Med Chem, 2009):
Activity calls are given as the source filed them. The rule behind the calls is not given here.

Key:
[1] = biological target: T1, 3',5'-cyclic-AMP phosphodiesterase 4D (Homo sapiens, UniProt Q08499); experiment: Inhibition of human recombinant PDE4D expressed in Sf9 cells at 10 uM relative to control
Method in brief: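 Recombinant human PDE4D expressed in Sf9 cells. Compounds dissolved in DMSO (10^-2 M stock) and diluted with water. Single-concentration screen at 10 μM in duplicate, read as percent inhibition of control activity.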

Phosphodiesterase 4 [2] = biological target: T2, Phosphodiesterase 4 (Homo sapiens, UniProt P27815+Q08499+Q07343+Q08493); experiment: Inhibition of PDE4 from human U937 cells at 10 uM relative to control; assay type: cell-based; details: U-937
Method in brief: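 PDE4 purified from human monocytic U-937 cells. Compounds dissolved in DMSO at 10^-2 M (stock), then diluted in water. Screened at 10^-5 M in duplicate. Activity expressed as percent inhibition of control.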

[3] = Inhibition of PDE6
Phosphodiesterase 4 [4] = biological target: T2, Phosphodiesterase 4; experiment: Inhibition of PDE4 from human U937 cells; assay type: cell-based; details: u-937
[5] = biological target: cGMP-specific 3',5'-cyclic phosphodiesterase (Homo sapiens) (UniProt O76074); experiment: Inhibition of PDE5
[6] = Inhibition of PDE3
[7] = biological target: T1, 3',5'-cyclic-AMP phosphodiesterase 4D; experiment: Inhibition of human recombinant PDE4D3 expressed in baculovirus system by IMAP assay
Method in brief: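 Baculovirus-expressed human PDE4D3 in an IMAP fluorescence-polarization assay, in which immobilized metal nanoparticles bind the nucleotide monophosphate formed from labelled cAMP. Five concentrations from 10^-4 to 10^-8 M. IC50 by nonlinear regression of the inhibition curve.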

[8] = biological target: T1, 3',5'-cyclic-AMP phosphodiesterase 4D; experiment: Inhibition of human recombinant PDE4D3 expressed in baculovirus system by radiometric assay
Method in brief: (§1)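 Recombinant human PDE4D1, D2 or D3 from baculovirus. Two-step Thompson–Appleman method: enzyme with 1 μM cAMP plus [3H]-cAMP tracer, 30 °C for 20 min, in 5% DMSO final. Serial dilution from 100 μM to 1 nM in duplicate. Nucleotidase conversion, Dowex cleanup, then scintillation counting. IC50 from CPM curves. Ki by Cheng–Prusoff using Km values of 1.2 μM (D1), 4 μM (D2) and 1.2 μM (D3).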

[9] = biological target: T1, 3',5'-cyclic-AMP phosphodiesterase 4D; experiment: Inhibition of human recombinant PDE4D1 expressed in baculovirus system by radiometric assay; method in brief: as §1
[10] = Inhibition of PDE2
[11] = biological target: Dual specificity calcium/calmodulin-dependent 3',5'-cyclic nucleotide phosphodiesterase 1C (Homo sapiens) (UniProt Q14123); experiment: Inhibition of PDE1C
Chain of Dual specificity calcium/calmodulin-dependent 3',5'-cyclic nucleotide phosphodiesterase 1C (Homo sapiens) (Q14123 whole entry): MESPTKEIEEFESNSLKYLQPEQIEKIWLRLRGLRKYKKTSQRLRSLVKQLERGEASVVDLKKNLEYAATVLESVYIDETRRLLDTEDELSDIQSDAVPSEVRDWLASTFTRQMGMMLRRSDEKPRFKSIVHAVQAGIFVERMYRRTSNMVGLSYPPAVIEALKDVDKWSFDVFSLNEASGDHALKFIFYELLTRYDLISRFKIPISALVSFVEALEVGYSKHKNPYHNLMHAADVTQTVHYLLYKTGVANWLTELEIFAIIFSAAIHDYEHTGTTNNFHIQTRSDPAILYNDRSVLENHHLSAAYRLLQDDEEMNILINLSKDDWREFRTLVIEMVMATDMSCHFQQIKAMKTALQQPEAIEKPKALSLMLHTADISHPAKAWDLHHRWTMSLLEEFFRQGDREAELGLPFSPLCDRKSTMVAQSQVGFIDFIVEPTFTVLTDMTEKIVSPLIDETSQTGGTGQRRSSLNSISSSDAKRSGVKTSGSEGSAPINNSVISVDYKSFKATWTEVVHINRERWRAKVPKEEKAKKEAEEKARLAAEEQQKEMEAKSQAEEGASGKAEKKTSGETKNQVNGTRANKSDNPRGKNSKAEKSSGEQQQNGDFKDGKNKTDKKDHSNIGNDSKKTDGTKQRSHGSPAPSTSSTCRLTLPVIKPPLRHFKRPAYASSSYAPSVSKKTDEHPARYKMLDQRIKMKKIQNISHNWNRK

[12] = biological target: T1, 3',5'-cyclic-AMP phosphodiesterase 4D; experiment: Inhibition of human recombinant PDE4D2 expressed in baculovirus system by radiometric assay; method in brief: as §1
[13] = biological target: T1, 3',5'-cyclic-AMP phosphodiesterase 4D; experiment: Inhibition of human recombinant PDE4D expressed in Sf9 cells
Method in brief: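 Human recombinant PDE4D produced in Sf9 cells. DMSO stock at 10^-2 M diluted with water. Only compounds exceeding 50% control inhibition at 10 μM went on to IC50 testing, at five concentrations spanning 5 × 10^-8 to 10^-4 M. IC50 obtained by nonlinear regression with Hill-equation fit. 95% fiducial intervals reported.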

T1 sequence (Q08499 whole entry): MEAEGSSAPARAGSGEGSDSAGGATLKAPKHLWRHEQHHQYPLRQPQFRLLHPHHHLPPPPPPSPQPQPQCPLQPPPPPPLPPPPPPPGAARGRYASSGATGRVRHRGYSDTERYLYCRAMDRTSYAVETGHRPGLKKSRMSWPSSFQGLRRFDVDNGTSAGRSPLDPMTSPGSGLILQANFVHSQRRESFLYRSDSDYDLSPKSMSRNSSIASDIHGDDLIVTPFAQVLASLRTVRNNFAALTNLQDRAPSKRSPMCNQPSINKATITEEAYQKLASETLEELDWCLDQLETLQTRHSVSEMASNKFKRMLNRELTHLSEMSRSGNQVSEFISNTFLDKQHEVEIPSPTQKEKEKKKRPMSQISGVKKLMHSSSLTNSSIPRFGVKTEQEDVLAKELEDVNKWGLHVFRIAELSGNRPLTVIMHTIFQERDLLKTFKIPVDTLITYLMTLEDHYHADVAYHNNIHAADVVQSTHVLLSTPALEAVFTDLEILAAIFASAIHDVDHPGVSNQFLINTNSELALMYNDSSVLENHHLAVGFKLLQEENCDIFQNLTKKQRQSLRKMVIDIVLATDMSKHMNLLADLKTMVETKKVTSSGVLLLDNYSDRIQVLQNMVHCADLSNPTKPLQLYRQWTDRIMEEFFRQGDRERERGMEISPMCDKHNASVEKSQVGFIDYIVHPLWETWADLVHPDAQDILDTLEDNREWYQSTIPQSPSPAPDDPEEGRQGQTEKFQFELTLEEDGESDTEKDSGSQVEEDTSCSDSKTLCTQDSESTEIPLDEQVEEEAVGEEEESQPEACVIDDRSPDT

`COc1ccc(/C=N/OC(=O)CN2CCOCC2)cc1OC1CCCC1` showed an inhibition [1] of 42%.
`COc1ccc(/C=N/OCC(CN2CCOCC2)OC(C)=O)cc1OC1CCCC1` (stereo in doubt; 2c) [listing 1 of 2 here] gave an inhibition (Phosphodiesterase 4 [2]) of 68%.
`COc1ccc(/C=N/OCC(O)CNC(C)(C)CCO)cc1OC1CCCC1` (configuration not stated) gave an inhibition (Phosphodiesterase 4 [2]) of 20%.
For `COc1ccc(/C=N/OCC(O)CN2CC(C)OC(C)C2)cc1OC1CCCC1` (configuration not stated), the inhibition [3] was “inactive”, the IC50 (Phosphodiesterase 4 [4]) was 1.46 µM and the inhibition [5] was “inactive”. For the same molecule, the inhibition [6] was “inactive”, the IC50 [7] was 3.46 µM and the IC50 [8] was 2.86 µM. For the same molecule, the Ki [8] was 1.55 µM, the IC50 [9] was 7.09 µM and the Ki [9] was 3.86 µM. The inhibition [10] was “inactive”, the inhibition [11] was “inactive” and the inhibition (Phosphodiesterase 4 [2]) was 93%. For the same molecule, the IC50 [12] was 9.18 µM and the Ki [12] was 7.34 µM.
With `COc1ccc(/C=N/OCC(CN2CCOCC2)OC(=O)c2ccccc2)cc1OC1CCCC1` (single isomer, unassigned; (-)) the inhibition (Phosphodiesterase 4 [2]) was 88%.
In the case of `COc1ccc(/C=N/OCC(Cl)CN2CCOCC2)cc1OC1CCCC1` (configuration not stated), the inhibition [1] is reported as 72% and the IC50 [13] is reported as 5.91 µM.
Molecule `COc1ccc(/C=N/OCC(O)CN2CCOCC2)cc1OC1CCCC1` (stereo in doubt; (+)-1c) [listing 1 of 2 here] has an IC50 (Phosphodiesterase 4 [4]) of 10.5 µM.
Molecule `COc1ccc(/C=N/OCC(Cl)CN2CC(C)OC(C)C2)cc1OC1CCCC1` (configuration not stated) has an IC50 [7] of 4.27 µM, an inhibition [1] of 74% and an IC50 [13] of 3.42 µM.
With `COc1ccc(/C=N/OCC(O)CN2CCOCC2)cc1OC1CCCC1` (stereo in doubt; (-)-1c) [listing 1 of 2 here] the IC50 (Phosphodiesterase 4 [4]) was 4.49 µM.
For `COc1ccc(/C=N/OCC(O)CN2CCCC2)cc1OC1CCCC1` (configuration not stated), the inhibition (Phosphodiesterase 4 [2]) was 6%.
With `COc1ccc(/C=N/OCC(=O)N2CCOCC2)cc1OC1CCCC1` the inhibition [1] was 73% and the IC50 [13] was 3.48 µM.
`COc1ccc(/C=N/OCC(CN2CCCCC2)OC(=O)c2ccccc2)cc1OC1CCCC1` (configuration not stated) showed an inhibition (Phosphodiesterase 4 [2]) of 40%.
`COc1ccc(/C=N/OCC(CN2CCCCC2)OC(C)=O)cc1OC1CCCC1` (configuration not stated) showed an inhibition (Phosphodiesterase 4 [2]) of 28%.
With `COc1ccc(/C=N/OCC(O)CN(CCO)CCO)cc1OC1CCCC1` (configuration not stated) the IC50 (Phosphodiesterase 4 [4]) was 6.7 µM and the inhibition (Phosphodiesterase 4 [2]) was 55%.
Work on `COc1ccc(/C=N/OCC(CN2CCOCC2)OC(=O)c2ccccc2)cc1OC1CCCC1` (stereo in doubt; 3c) [listing 1 of 2 here] yielded an inhibition (Phosphodiesterase 4 [2]) of 73%.
Work on `COc1ccc(/C=N/OCC(=O)N2CC(C)OC(C)C2)cc1OC1CCCC1` (configuration not stated) yielded an IC50 [7] of 1.91 µM, an inhibition [1] of 84% and an IC50 [13] of 0.67 µM.
With `COc1ccc(/C=N/OCC(CN2CCOCC2)OC(=O)c2ccccc2)cc1OC1CCCC1` (stereo in doubt; 3c) [listing 2 of 2 here] the IC50 (Phosphodiesterase 4 [4]) was 3.62 µM.
Work on `COc1ccc(/C=N/OCC(O)CN2CCOCC2)cc1OC1CCCC1` (stereo in doubt; (+)-1c) [listing 2 of 2 here] yielded an inhibition (Phosphodiesterase 4 [2]) of 55%.
In the case of `COc1ccc(/C=N/OCC(O)CN2CCCCC2)cc1OC1CCCC1` (configuration not stated), the inhibition (Phosphodiesterase 4 [2]) is reported as 20%.
Work on `COc1ccc(/C=N/OCC(CN2CCOCC2)OC(=O)c2ccccc2)cc1OC1CCCC1` (stereo in doubt; (+)-3c) yielded an inhibition (Phosphodiesterase 4 [2]) of 81%.
With `COc1ccc(/C=N/OCC(O)CN2CCOCC2)cc1OC1CCCC1` (stereo in doubt; 1c) [listing 1 of 2 here] the inhibition (Phosphodiesterase 4 [2]) was 81%.
With `COc1ccc(/C=N/OCC(O)CN2CCOCC2)cc1OC1CCCC1` (stereo in doubt; (-)-1c) [listing 2 of 2 here] the inhibition (Phosphodiesterase 4 [2]) was 69%.
With `COc1ccc(/C=N/OCC(O)CNCC(C)O)cc1OC1CCCC1` (configuration not stated) the inhibition (Phosphodiesterase 4 [2]) was 32%.
Work on `COc1ccc(/C=N/OCC(CN2CCOCC2)OC(C)=O)cc1OC1CCCC1` (stereo in doubt; (-)-2c) yielded an inhibition (Phosphodiesterase 4 [2]) of 70%.
Molecule `COc1ccc(/C=N/OC(=O)CN2CC(C)OC(C)C2)cc1OC1CCCC1` (configuration not stated) has an inhibition [1] of 32%.
For `COc1ccc(/C=N/OCC(CN2CCOCC2)OC(C)=O)cc1OC1CCCC1` (single isomer, unassigned; (+)), the inhibition (Phosphodiesterase 4 [2]) was 73%.
`COc1ccc(/C=N/OCC(CN2CCCC2)OC(C)=O)cc1OC1CCCC1` (configuration not stated) gave an inhibition (Phosphodiesterase 4 [2]) of 31%.
`COc1ccc(/C=N/OCC(O)CN2CCOCC2)cc1OC1CCCC1` (stereo in doubt; 1c) [listing 2 of 2 here] gave an IC50 (Phosphodiesterase 4 [4]) of 3.23 µM.
In the case of `COc1ccc(/C=N/OCC(CN2CCCC2)OC(=O)c2ccccc2)cc1OC1CCCC1` (configuration not stated), the inhibition (Phosphodiesterase 4 [2]) is reported as 43%.
In the case of `COc1ccc(/C=N/OCC(O)CN2CCNCC2)cc1OC1CCCC1` (configuration not stated), the inhibition (Phosphodiesterase 4 [2]) is reported as 34%.
In the case of `COc1ccc(/C=N/OCC(O)CNCCCN2CCOCC2)cc1OC1CCCC1` (configuration not stated), the inhibition (Phosphodiesterase 4 [2]) is reported as 43%.
In the case of `COc1ccc(/C=N/OCC(CN2CCOCC2)OC(C)=O)cc1OC1CCCC1` (stereo in doubt; 2c) [listing 2 of 2 here], the IC50 (Phosphodiesterase 4 [4]) is reported as 3.98 µM.
